# Assay outcomes from PubChem BioAssay.
# Most compounds without a hit are left out; they make up all but 2.1% or so of the library.
# ARFGAP1 inh: inhibitors of rat ARFGAP1 GAP activity, primary screen, biochemical, fluorescence polarization, GDP tracer; ADP-ribosylation factor GTPase-activating protein 1 (Rattus norvegicus), Q62848; Arfgap1-stimulated ARF1 GTP hydrolysis, GDP FP detection; inhibition, % at 16.5 µM; hit rate 0.26% among 360,000; AID 651572, 2012;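 active = inhibition above a per-plate limit, mean inhibition of low control wells plus 3 SD, cut at about 25% in these data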;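 also: 0% = DMSO wells with enzyme and 100% = wells lacking Arfgap1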
# Target sequence (Q62848 1-136 limits assumed): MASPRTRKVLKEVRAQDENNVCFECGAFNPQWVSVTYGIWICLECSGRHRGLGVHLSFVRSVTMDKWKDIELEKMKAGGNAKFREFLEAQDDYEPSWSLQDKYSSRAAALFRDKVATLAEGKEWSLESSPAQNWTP
#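 Material – truncated rat Arfgap1 GAP domain · Buffer or medium – HEPES-based buffer, pH 7.5 · Reagent – human ARF1(Δ1-17)-GTP substrate · Dosing – 16.5 µM single point, 1.26% DMSO · Schedule – GTP hydrolysis reaction 2 h at 25 °C · Technique – GDP detection by fluorescence polarization · Benchmarks – No-Arfgap1 wells (100%) versus DMSO full-reaction wells (0%) · Repeats – single replicate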
# Statin myotox sup: suppressors of statin myotoxicity in C2C12 myotubes, primary screen, cell-based, single point, plate reader | hit rate 0.78% among 330,000 | AID 602340, 2012 | C2C12 myotubes + simvastatin, ATP luminescence, 48 h; scaled: DMSO 0, geranylgeraniol control 100 | rescue of ATP level, % at 7.49 µM;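 active = mean ATP rescue above about 67%, or every replicate alone reaching that limit, limit read from the data, passing the limit was not always enough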;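 also: myotubes were challenged with 10 µM simvastatin during compound exposure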
# ASAP1 inh: inhibitors of human ASAP1 ArfGAP activity, primary screen, biochemical, fluorescence polarization | Arf-GAP with SH3 domain, ANK repeat and PH domain-containing protein 1 (Homo sapiens), … | ASAP1-stimulated ARF1 GTP hydrolysis, GDP FP detection | inhibition, % at 16.5 µM | hit rate 0.19% among 360,000; in the data active = inhibition above about 25%;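 also: 0% = vehicle with enzyme and substrate and 100% = no enzyme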
# SUMO Mot1 rescue: yeast Mot1-301 growth rescue at high temperature, primary screen, SUMOylation pathway inhibitor project, S. cerevisiae, ATP luminescence, 38.5C; S. cerevisiae Mot1-301 growth rescue; percent above DMSO median, 100 means doubled; growth rescue, % at 18.8 µM; hit rate 1% among 320,000;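 active = every valid replicate shows activation above 250% relative to neutral control wells; inactive = the rest, any valid replicate at or below 250%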;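 also: OY570 slx delta 5 strain wells were the positive control but not used for scaling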
# APOBEC3G inh: APOBEC3G DNA deaminase inhibitors, primary screen, biochemical, fluorescence, single-stranded DNA substrate, uHTS | DNA dC->dU-editing enzyme APOBEC-3G (Homo sapiens), Q9HC16 | recombinant A3G, ssDNA deamination FAM/TAMRA fluorescence | inhibition, % at 20 µM | hit rate 0.28% among 330,000 | AID 493012, 2011;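 active = inhibition of at least 40% at 20 µM, with no more than 30% in the related APOBEC3A deaminase screen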;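 also: plate controls were DMSO wells with A3G for no effect and wells lacking A3G enzyme for full effect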
# Target sequence (Q9HC16 whole entry, looked up): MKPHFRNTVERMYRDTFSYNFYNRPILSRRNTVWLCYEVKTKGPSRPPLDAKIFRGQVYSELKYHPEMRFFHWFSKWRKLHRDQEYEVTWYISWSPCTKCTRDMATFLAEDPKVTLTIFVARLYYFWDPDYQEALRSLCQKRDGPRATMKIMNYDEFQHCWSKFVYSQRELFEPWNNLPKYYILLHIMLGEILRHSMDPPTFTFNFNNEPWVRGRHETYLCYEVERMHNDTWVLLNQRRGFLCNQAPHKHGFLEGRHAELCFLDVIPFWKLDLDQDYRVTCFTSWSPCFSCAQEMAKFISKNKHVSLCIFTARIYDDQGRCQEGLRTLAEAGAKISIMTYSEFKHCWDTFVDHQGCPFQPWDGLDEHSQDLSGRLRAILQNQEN
# APOBEC3A inh: APOBEC3A ssDNA deaminase inhibitors, primary screen, selectivity assay for APOBEC3G inhibitor project, biochemical, FAM/TAMRA oligo cleavage fluorescence; DNA dC->dU-editing enzyme APOBEC-3A (Homo sapiens), P31941; recombinant A3A, FAM/TAMRA ssDNA deamination fluorescence; inhibition, % at 20 µM; hit rate 0.41% among 330,000; AID 493011, 2011;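 active = at least 40% inhibition at 20 µM here, with at most 30% in a related deaminase screen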;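 also: plate controls were A3A with DMSO for no effect and wells lacking A3A enzyme for full effect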
# Yeast Mot1 SUMO: growth restoration of Mot1-301 yeast on galactose, dose response, SUMO pathway inhibitor project, whole organism, S. cerevisiae, ATP luminescence, cherry-picked samples | 2,300 tested, under 10 active | growth activity, percent, % at 42 µM | S. cerevisiae Mot1-301 galactose growth, 24 h; -100 = growth of slx-deleted rescue strain | shares compounds with SUMO Mot1 rescue | AID 493004, 2010;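 active = Signal drops as the depositor expects, and the fitted half-maximal dose is no more than ten times the top valid tested dose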;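 also: more negative values mean stronger growth rescue toward the control strain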
# An asterisk follows results filed as active; / = no result shown; + = active, no number; ! = not confirmed by another sample; [ ] = remark or other dose.
SMILES,ARFGAP1 inh,Statin myotox sup,ASAP1 inh,SUMO Mot1 rescue,APOBEC3G inh,APOBEC3A inh,Yeast Mot1 SUMO
COc1ccc(/C=C(\C#N)c2cc(OC)c(OC)cc2[N+](=O)[O-])cc1,-3,-34,3,2,-6,0,/
COc1cccc(-c2nn(-c3ccccc3)cc2/C=C(/NC(=O)c2ccccc2)C(=O)O)c1,0,4,4,915*,-4,-2,0
C[C@H](CO)N1C[C@H](C)[C@H](CN(C)C(=O)c2ccccn2)Oc2cc(C3=CCCC3)ccc2S1(=O)=O,/,-8,/,/,/,/,/
CCc1cccc(C)c1NC(=O)CSc1nnc(-c2cc3cc(Br)ccc3o2)n1CC,4,-13,5,+,-4,-2,0
C[C@@H]1CN([C@@H](C)CO)C(=O)CCCn2cc(nn2)CO[C@@H]1CN(C)Cc1ccc(Cl)c(Cl)c1,/,21,/,/,/,/,/
CCCn1c(SC(C)C(=O)NCC2CCCO2)nc2sc(CC)cc2c1=O (centres undefined),-5,-1,4,466*,-12,2,1
Cc1ccc(C)n1-n1cnc2sc3c(c2c1=O)CCCCC3,7,6,-2,596*,-6,-3,0
CCOC(=O)C1=C[C@]2(CC)CCCN3CCc4c(n1c1ccccc41)[C@@H]32,-3,2,7,617*!,-2,0,0
CCOC(=O)C1CCN(C(=O)c2sccc2Cl)CC1,1,-7,0,567*,-5,-2,1
CC(=O)c1cccc(NC(=O)CN(c2cccc(F)c2)S(C)(=O)=O)c1,7,111*,12,682*,-7,-6,0
Cc1cc2c(C)ccc(C)c2nc1SCC(=O)c1cccs1,-5,/,-5,591*,8,-2,-1
C[C@@H]1CN([C@@H](C)CO)C(=O)Cc2cc(NC(=O)CCCCCC(=O)Nc3ccccc3N)ccc2O[C@@H]1CN(C)S(=O)(=O)c1ccc(F)cc1,/,29,/,/,/,/,/
O=C(COc1ccc(Cl)cc1)NCCCNC(=O)c1ccccn1,5,-23,-3,565*,-2,-6,0
O=C(C[C@H]1C=C[C@@H](NS(=O)(=O)c2cccc(F)c2)[C@@H](CO)O1)N1CCCCC1,/,-4,/,/,/,/,/
COc1ccccc1C1NC(=O)CS1 (centres undefined),6,-10,-12,360*,-2,0,0
CN1[C@@H]2c3ccc(-c4ccc(F)cc4)c(=O)n3C[C@H]1[C@H](CO)[C@H]2C(=O)N1CCCCC1,/,13,/,/,/,/,/
C[C@H]1CN([C@@H](C)CO)C(=O)c2cc(NS(=O)(=O)c3ccc(Cl)cc3)ccc2O[C@@H]1CN(C)S(=O)(=O)c1ccc(Cl)cc1,/,-38,/,/,/,/,/
CCNc1nc(NCC)nc(SCCOC(=O)Nc2ccccc2)n1,1,-15,-12,+,-5,-8,0
CC1CCN(CCCCOc2ccc(F)cc2)CC1,/,4,/,548*,-4,-3,0
N#Cc1c2ccc([N+](=O)[O-])cc2[n+]([O-])n1-c1ccccc1,-4,7,5,384*,-10,-4,-1
CC(C)C(=O)Nc1ccc(NC(=S)NC(=O)c2ccccc2F)cc1,2,/,4,495*,-6,-2,0
C[C@H]1CN([C@@H](C)CO)C(=O)c2cc(C3=CCCCC3)cnc2O[C@@H]1CN(C)Cc1ccccc1F,/,38,/,/,/,/,/
COc1cccc2[nH]c(=O)c(-c3ccccc3)cc12,3,-9,-1,453*,-6,-4,-1
COc1ccccc1N1CSC2=C(C#N)C(c3ccc(SC)cc3)CC(=O)N2C1 (centres undefined),-6,-2,-11,13,38,22,/
CN(C)CC(=O)Nc1ccc2c(c1)[C@H]1C[C@@H](CC(=O)NCC3CC3)O[C@H](CO)[C@H]1O2,/,-1,/,/,/,/,/
SMILES,ARFGAP1 inh,Statin myotox sup,ASAP1 inh,SUMO Mot1 rescue,APOBEC3G inh,APOBEC3A inh,Yeast Mot1 SUMO
Cc1c(C(=O)OCC(=O)Nc2ccc(S(N)(=O)=O)cc2)oc2c1ccc1ccccc12,1,3,3,500*,-15,1,-1
Cc1n[nH]c(=O)nc1NCc1ccc(Cl)cc1,3,-16,8,627*,-1,-1,0
Cc1nc2ccccc2c(=O)n1NC(=O)C1CCCCC1,1,9,-13,-1,2,2,/
N/C(=N\NC(=O)c1sccc1OCc1ccc(Cl)cc1Cl)c1ccccn1,-18,/,5,529*,-10,-3,0
C/C(CC1(O)C(=O)Nc2ccccc21)=N\O (centres undefined),-6,-1,-4,519*,3,2,0
C[C@@H]1CN([C@H](C)CO)C(=O)c2cc(C3=CCCCC3)cnc2O[C@@H]1CN(C)C(=O)Cc1cccnc1,/,-14,/,/,/,/,/
CCOC(=O)Cn1nc(Cc2ccccc2)c2ccccc2c1=O,-14,/,7,-2,2,4,/
CC(=O)N1CCCc2cc(S(=O)(=O)Nc3ccc(C)cc3C)ccc21,7,2,-1,474*,-4,-4,0
C[C@@H]1CN([C@H](C)CO)C(=O)c2cccc(NS(C)(=O)=O)c2O[C@@H]1CN(C)Cc1ccccc1,/,8,/,/,/,/,/
CC(C)NC(=O)N(C)C[C@H]1Oc2ccc(NC(=O)Nc3ccc(C(F)(F)F)cc3)cc2CC(=O)N([C@@H](C)CO)C[C@@H]1C,/,-14,/,/,/,/,/
Cc1ccc(/C=N/NC(=O)NC23CC4CC(CC(C4)C2)C3)o1,3,3,4,743*,0,-2,-1
CC12CCC(=O)N1C(C(=O)Nc1cccc3ccccc13)CS2 (centres undefined),-10,10,-3,-9,-4,2,/
C[C@@H]1CCCCO[C@H](CN(C)S(C)(=O)=O)[C@H](C)CN([C@@H](C)CO)C(=O)c2cc(NC(=O)CCC(F)(F)F)ccc2O1,/,7,/,/,/,/,/
Cc1cc(C)cc(Nc2nc(-c3ccc(S(=O)(=O)N4CCCC4)cc3)cs2)c1,-4,/,-3,-14,-6,-2,/
